Data on five compounds can be found in ChEMBL document CHEMBL3822431, “Hydroxychalcone inhibitors of Streptococcus mutans glucosyl transferases and biofilms as potential anticaries agents” (Bioorg Med Chem Lett, 2016).

SMILES strings stand for the structures. The source made the active and inactive calls. No cut-off for these calls is given here.

Assay [1] has as its target T1, Glucosyltransferase-SI (Streptococcus mutans serotype c (strain ATCC 700610 / UA159)) (UniProt P13470).
T1 sequence (whole entry): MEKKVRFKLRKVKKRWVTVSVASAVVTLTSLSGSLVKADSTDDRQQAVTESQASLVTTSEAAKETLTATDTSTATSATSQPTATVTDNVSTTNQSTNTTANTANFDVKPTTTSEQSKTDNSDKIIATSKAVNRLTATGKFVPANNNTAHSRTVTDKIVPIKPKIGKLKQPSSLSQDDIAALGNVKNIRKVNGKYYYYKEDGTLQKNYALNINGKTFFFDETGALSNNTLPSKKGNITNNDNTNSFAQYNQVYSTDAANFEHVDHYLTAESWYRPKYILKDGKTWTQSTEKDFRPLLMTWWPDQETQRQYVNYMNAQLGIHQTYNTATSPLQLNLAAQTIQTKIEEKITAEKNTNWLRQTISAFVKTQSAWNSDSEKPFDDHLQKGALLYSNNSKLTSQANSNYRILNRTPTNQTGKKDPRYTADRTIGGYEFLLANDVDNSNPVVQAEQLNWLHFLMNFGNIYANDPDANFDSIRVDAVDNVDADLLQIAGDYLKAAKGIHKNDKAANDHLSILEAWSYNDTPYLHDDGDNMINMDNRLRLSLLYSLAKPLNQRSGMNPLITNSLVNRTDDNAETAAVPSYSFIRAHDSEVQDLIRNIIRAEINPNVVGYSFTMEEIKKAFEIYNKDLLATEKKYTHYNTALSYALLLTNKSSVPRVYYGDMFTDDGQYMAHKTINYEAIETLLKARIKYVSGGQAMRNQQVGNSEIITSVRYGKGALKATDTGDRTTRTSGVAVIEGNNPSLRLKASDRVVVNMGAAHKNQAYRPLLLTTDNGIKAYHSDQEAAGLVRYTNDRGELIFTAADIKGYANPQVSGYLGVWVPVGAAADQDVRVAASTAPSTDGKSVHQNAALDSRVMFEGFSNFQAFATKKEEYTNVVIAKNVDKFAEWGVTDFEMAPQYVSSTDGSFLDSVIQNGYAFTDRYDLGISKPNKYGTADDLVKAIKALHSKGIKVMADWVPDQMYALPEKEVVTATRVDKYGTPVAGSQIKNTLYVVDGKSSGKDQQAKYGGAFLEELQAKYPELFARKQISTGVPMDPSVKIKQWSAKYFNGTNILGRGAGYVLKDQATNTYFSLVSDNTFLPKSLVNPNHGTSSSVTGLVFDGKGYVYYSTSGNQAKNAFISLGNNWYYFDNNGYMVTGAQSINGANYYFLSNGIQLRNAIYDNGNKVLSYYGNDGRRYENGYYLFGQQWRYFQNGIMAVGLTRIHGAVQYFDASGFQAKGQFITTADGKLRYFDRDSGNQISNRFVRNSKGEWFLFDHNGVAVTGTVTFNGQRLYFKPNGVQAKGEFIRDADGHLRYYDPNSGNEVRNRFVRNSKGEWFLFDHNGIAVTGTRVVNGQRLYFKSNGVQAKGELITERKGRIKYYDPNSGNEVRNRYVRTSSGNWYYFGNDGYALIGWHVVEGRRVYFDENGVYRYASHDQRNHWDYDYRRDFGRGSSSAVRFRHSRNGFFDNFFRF
The assay is described as follows: Inhibition of Wild-type Streptococcus mutans UA159 glucosyltransferase C at 50 uM by coomassie blue staining based SDS-PAGE method. The method in brief: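 Compound (50 µM) added to overnight S. mutans UA159 wild-type cultures; Gtfs collected and concentrated from supernatants, run on SDS-PAGE in duplicate; one gel Coomassie blue stained for protein levels.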

The subject of assay [2] is Streptococcus mutans. The assay can be described thus: Inhibition of Gfp tagged Streptococcus mutans UA159 colony formation in guts of sucrose-dependent Drosophila colonization model at 50 uM measured 7 days post infection by fluorescent microscopy. The class given is functional, organism-based. The method in brief: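 Drosophila fed Gfp-tagged S. mutans with compound at 50 µM; DMSO as negative control, ΔgtfB mutant as biofilm-defective comparator; gut fluorescence examined by fluorescent microscopy 7 days after infection.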

Assay [3] relates to Streptococcus mutans. The assay can be described thus: Growth inhibition of Streptococcus mutans UA159 after 16 hrs. The class given is organism-based. The conditions noted are these: Streptococcus mutans, UA159, 16 h; read-out: IC50. In short, it runs like this:
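S. mutans UA159 co-incubated with compound at various concentrations; growth measured at OD470.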

Consider `O=C(/C=C\c1ccc(O)cc1O)c1cccc(O)c1`, for which the inhibition entry in assay [1] and in assay [2] was “Active” in each case.
Consider `O=C(/C=C/c1cc(O)c(O)cc1O)c1ccccc1O` (stereo in doubt; 18c), for which the inhibition result in assay [1] is “Active”.
For `O=C(/C=C/c1ccc(O)cc1O)c1ccc(O)cc1`, in assay [1], the inhibition result is “Active”. Besides, the 50% inhibitory concentration (IC50) – broadly, the concentration that gives 50% inhibition – in assay [3] came out at 1.06 mM.
In the case of `O=C(/C=C\c1ccc(O)cc1O)c1ccc(O)cc1`, the inhibition result in assay [1] was “Active”.
For the compound `O=C(/C=C/c1ccc(O)cc1O)c1cccc(O)c1` (stereo in doubt; 9a), the inhibition entry in assay [1] and in assay [2] was “Active” in each case.
